# Measured values published in ChEMBL document CHEMBL1909618, “Non-steroidal dissociated glucocorticoid agonists: indoles as A-ring mimetics and function-regulating pharmacophores” (Bioorg Med Chem Lett, 2011).
# Key:
# [1] = biological target: T1, Progesterone receptor (Homo sapiens, UniProt P06401); assay: Displacement of tetramethylrhodamine-labeled RU-486 from human recombinant progesterone receptor expressed in baculovirus infected insect cells by fluorescence polarization assay
# T1 sequence (P06401 whole entry): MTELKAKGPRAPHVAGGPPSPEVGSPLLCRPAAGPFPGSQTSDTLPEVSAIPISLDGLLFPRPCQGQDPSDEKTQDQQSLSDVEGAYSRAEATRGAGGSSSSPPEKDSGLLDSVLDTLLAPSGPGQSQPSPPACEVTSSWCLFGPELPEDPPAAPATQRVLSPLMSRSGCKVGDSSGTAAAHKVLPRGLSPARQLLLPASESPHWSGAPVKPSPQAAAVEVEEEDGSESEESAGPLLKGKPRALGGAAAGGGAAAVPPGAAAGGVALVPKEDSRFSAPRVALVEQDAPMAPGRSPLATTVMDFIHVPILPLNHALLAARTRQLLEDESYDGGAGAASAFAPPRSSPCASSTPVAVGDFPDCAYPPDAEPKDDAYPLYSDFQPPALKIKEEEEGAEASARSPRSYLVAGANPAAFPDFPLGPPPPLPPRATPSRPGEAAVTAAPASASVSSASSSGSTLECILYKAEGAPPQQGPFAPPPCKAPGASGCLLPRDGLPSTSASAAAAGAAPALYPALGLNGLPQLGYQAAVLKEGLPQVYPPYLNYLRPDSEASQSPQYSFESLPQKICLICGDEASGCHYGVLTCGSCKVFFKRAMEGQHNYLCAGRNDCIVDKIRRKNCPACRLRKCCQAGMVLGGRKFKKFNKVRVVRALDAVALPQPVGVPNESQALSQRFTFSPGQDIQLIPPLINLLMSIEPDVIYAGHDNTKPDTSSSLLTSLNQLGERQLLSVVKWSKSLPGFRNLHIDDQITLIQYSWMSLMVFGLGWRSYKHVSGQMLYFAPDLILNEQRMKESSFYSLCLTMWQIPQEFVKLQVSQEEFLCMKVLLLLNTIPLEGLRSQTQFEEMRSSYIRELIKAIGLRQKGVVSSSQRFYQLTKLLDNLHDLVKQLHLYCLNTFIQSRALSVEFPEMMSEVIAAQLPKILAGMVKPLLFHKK
# Outline: (§1)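 Fluorescence polarization competition assays with recombinant human receptors in lysates of baculovirus-infected insect cells. Reactions contained 1% DMSO and ran 1 h at room temperature.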
# [2] = biological target: T2, Mineralocorticoid receptor (Homo sapiens, UniProt P08235); assay: Displacement of tetramethylrhodamine-labeled Dexamethasone from human recombinant mineralocorticoid receptor expressed in baculovirus infected insect cells by fluorescence polarization assay; outline: as §1
# T2 sequence (P08235 whole entry): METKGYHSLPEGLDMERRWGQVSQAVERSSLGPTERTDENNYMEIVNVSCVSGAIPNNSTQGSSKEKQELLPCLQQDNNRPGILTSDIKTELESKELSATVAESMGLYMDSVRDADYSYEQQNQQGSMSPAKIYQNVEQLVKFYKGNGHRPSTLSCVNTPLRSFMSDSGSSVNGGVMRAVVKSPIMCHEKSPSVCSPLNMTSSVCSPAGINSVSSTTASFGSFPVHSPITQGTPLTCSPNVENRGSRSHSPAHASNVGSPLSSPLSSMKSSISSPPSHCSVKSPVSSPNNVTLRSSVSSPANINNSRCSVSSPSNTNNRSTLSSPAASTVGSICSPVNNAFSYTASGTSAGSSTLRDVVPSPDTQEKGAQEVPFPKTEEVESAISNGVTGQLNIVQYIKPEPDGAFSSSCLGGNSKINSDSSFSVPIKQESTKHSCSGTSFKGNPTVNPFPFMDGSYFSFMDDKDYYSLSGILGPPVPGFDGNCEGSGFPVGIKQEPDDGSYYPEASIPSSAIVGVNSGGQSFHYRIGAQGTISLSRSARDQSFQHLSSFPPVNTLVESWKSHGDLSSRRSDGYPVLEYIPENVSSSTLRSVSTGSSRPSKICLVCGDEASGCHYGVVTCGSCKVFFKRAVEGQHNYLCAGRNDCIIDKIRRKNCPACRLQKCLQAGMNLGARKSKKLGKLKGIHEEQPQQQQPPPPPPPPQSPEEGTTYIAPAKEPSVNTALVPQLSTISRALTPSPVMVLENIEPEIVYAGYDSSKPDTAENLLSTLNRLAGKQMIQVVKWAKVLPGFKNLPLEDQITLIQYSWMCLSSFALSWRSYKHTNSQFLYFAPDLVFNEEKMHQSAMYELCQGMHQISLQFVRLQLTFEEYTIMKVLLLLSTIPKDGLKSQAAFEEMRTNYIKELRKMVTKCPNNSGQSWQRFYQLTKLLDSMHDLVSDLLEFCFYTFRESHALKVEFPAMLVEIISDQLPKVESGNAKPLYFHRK
# [3] = biological target: T3, Glucocorticoid receptor (Homo sapiens, UniProt P04150); assay: Agonist activity at glucocorticoid receptor in HFF assessed as inhibition of IL1-induced IL-6 production after 18 to 24 hrs; format: functional
# T3 sequence (P04150 whole entry): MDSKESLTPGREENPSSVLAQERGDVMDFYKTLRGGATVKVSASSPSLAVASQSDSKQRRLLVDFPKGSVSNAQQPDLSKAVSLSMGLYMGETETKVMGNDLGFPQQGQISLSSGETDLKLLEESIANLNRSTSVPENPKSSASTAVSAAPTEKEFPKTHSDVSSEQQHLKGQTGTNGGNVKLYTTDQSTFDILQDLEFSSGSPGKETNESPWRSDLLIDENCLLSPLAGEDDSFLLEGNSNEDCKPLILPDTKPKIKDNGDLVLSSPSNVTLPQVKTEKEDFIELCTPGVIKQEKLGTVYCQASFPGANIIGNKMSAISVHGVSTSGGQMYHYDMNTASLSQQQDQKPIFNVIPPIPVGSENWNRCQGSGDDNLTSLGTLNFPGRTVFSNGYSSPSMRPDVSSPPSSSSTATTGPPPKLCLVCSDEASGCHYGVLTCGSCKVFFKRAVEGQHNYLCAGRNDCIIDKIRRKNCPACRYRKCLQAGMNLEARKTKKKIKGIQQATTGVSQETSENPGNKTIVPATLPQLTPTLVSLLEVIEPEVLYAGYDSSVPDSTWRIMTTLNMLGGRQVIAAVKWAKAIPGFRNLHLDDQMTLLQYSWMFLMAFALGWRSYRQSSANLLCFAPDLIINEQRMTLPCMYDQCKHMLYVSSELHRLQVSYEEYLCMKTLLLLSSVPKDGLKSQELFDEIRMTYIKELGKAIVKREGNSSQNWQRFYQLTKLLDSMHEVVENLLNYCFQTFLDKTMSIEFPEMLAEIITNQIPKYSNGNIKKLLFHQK
# [4] = biological target: T4, Glucocorticoid receptor (Homo sapiens) (UniProt P04150); assay: Transactivation activity of glucocorticoid receptor in HFF assessed as induction of aromatase activity by measuring beta-estradiol activity after 18 to 24 hrs by ELISA relative to Dexamethasone
# T4 sequence (whole entry): T3 sequence (P04150 whole entry)
# [5] = biological target: T4, Glucocorticoid receptor (Homo sapiens); assay: Agonist activity at glucocorticoid receptor in HFF assessed as inhibition of IL1-induced IL-6 production after 18 to 24 hrs relative to Dexamethasone; format: functional
# Outline: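 Human foreskin fibroblasts stimulated with IL-1 (1 ng/mL) in the presence of test compound, incubated at 37 °C for 18–24 h. IL-6 in the culture medium was quantified by electrochemiluminescence, DELFIA or ELISA. IC50 and % maximal efficacy were reported.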
# [6] = biological target: T3, Glucocorticoid receptor; assay: Displacement of tetramethylrhodamine-labeled Dexamethasone from human recombinant glucocorticoid receptor expressed in baculovirus infected insect cells by fluorescence polarization assay
# [7] = biological target: T3, Glucocorticoid receptor; assay: Transactivation activity of glucocorticoid receptor in HFF assessed as induction of aromatase activity by measuring beta-estradiol activity after 18 to 24 hrs by ELISA
SMILES,IC50 [1],IC50 [2],IC50 [3],Efficacy [4],Efficacy [5],IC50 [6],EC50 ([7]; read-out: EC50),EC50 [7]
COc1ccc(F)cc1C(C)(C)C[C@](O)(Cc1cc2ccccc2[nH]1)C(F)(F)F,1200 nM,1100 nM,> 2000 nM,20%,20%,> 2000 nM,> 2000 nM,–
CC(C)(C[C@](O)(Cc1cc2ccc(C#N)cc2[nH]1)C(F)(F)F)c1cc(S(C)(=O)=O)cc2c1OCC2,1400 nM,405 nM,–,–,–,405 nM,–,–
COc1ccc(F)cc1C(C)(C)CC(O)(Cc1cc2cccc(F)c2[nH]1)C(F)(F)F (racemic),930 nM,435 nM,36 nM,89%,75%,15 nM,473 nM,–
COc1ccc(F)cc1C(C)(C)CC(O)(Cc1cc2cccc(C)c2[nH]1)C(F)(F)F (racemic),1450 nM,1040 nM,> 2000 nM,26%,26%,56 nM,> 2000 nM,–
COc1ccc(F)cc1C(C)(C)CC(O)(Cc1cc2cccc(C(F)(F)F)c2[nH]1)C(F)(F)F (racemic),1750 nM,1650 nM,> 2000 nM,–,–,120 nM,> 2000 nM,–
COc1ccc(F)cc1C(C)(C)CC(O)(Cc1cc2cccc(C#N)c2[nH]1)C(F)(F)F (racemic),> 2000 nM,1420 nM,> 2000 nM,–,30%,27 nM,> 2000 nM,–
COc1ccc(F)cc1C(C)(C)CC(O)(Cc1cc2c(C)cccc2[nH]1)C(F)(F)F (racemic),350 nM,415 nM,6 nM,110%,91%,30 nM,9 nM,–
COc1ccc(F)cc1C(C)(C)CC(O)(Cc1cc2c(C(F)(F)F)cccc2[nH]1)C(F)(F)F (racemic),> 2000 nM,> 2000 nM,290 nM,30%,70%,160 nM,–,Not Active
COc1ccc(F)cc1C(C)(C)CC(O)(Cc1cc2cc(F)ccc2[nH]1)C(F)(F)F (racemic),405 nM,405 nM,78 nM,98%,84%,24 nM,94 nM,–
COc1ccc(F)cc1C(C)(C)CC(O)(Cc1cc2cc(C)ccc2[nH]1)C(F)(F)F (racemic),1800 nM,1250 nM,113 nM,104%,86%,66 nM,230 nM,–
COc1ccc(F)cc1C(C)(C)CC(O)(Cc1cc2cc(C(F)(F)F)ccc2[nH]1)C(F)(F)F (racemic),> 2000 nM,> 2000 nM,191 nM,65%,77%,290 nM,640 nM,–
COc1ccc(F)cc1C(C)(C)CC(O)(Cc1cc2ccc(F)cc2[nH]1)C(F)(F)F (racemic),265 nM,350 nM,29 nM,84%,94%,30 nM,33 nM,–
COc1ccc(F)cc1C(C)(C)CC(O)(Cc1cc2ccc(C)cc2[nH]1)C(F)(F)F (racemic),1250 nM,720 nM,334 nM,70%,60%,38 nM,976 nM,–
COc1ccc(F)cc1C(C)(C)CC(O)(Cc1cc2ccc(C(F)(F)F)cc2[nH]1)C(F)(F)F (racemic),1600 nM,910 nM,> 2000 nM,–,–,77 nM,> 2000 nM,–
CC(C)(CC(O)(Cc1cc2ccccc2[nH]1)C(F)(F)F)c1cccc2c1OCC2 (racemic),225 nM,400 nM,10 nM,103%,83%,19 nM,311 nM,–
CC(C)(CC(O)(Cc1cc2ccccc2[nH]1)C(F)(F)F)c1cc(F)cc2c1OCC2 (racemic),255 nM,265 nM,21 nM,98%,90%,8 nM,125 nM,–
Cc1cc2c(c(C(C)(C)CC(O)(Cc3cc4ccccc4[nH]3)C(F)(F)F)c1)OCC2 (racemic),145 nM,240 nM,7 nM,105%,95%,10 nM,16 nM,–
CC(C)(CC(O)(Cc1cc2ccccc2[nH]1)C(F)(F)F)c1cc(Br)cc2c1OCC2 (racemic),415 nM,585 nM,16 nM,99%,88%,32 nM,45 nM,–
C[C@@H]1C[C@H]2[C@@H]3CCC4=CC(=O)C=C[C@]4(C)[C@@]3(F)[C@@H](O)C[C@]2(C)[C@@]1(O)C(=O)CO [DEXAMETHASONE],> 2000 nM,–,–,–,–,–,–,–
